Measured values as given in article PMC9472799 (Biomacromolecules, 2022).

Tests used:
Assay type in all cases: biochemical
[1] = target: T1, sickle hemoglobin (HbS) (Homo sapiens, UniProt P68871+P69905, P68871:E7V); test: FLT-FRET dose response and DLS
[2] = target: T1, sickle hemoglobin (HbS); test: NMR binding
Outline: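 HbS labelled at cysteine thiols with rhodamine red (donor) or Cy5 (acceptor) after TCEP reduction; free dye dialysed away. Donor and acceptor HbS mixed 1:5 at 25 μM. Incubated 2 h at room temperature with test compound at seven concentrations (0.1–1000 μM) or DMSO. Vacuum argon degassed 10 min to deoxygenate. Donor fluorescence lifetime read; FRET efficiency E = 1 − τDA/τD.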

[3] = target: T1, sickle hemoglobin (HbS); test: DLS oligomer size and FLT-FRET with purified deoxy-HbS

COc1ccc(-c2ccc(=N)n(CCCC(=O)O)n2)cc1 [gabazine]
FLT-FRET dose response and DLS (100 μM) with purified deoxy-HbS [1]: all three compounds significantly decreased the oligomer size relative to control (and to the same extent as voxelotor)

CN1C(=O)CCS(=O)(=O)C1c1ccc(Cl)cc1 (stereo not drawn) [chlormezanone]
IC50 [2]: > 100 µM

CC(C)n1nccc1-c1ncccc1COc1cccc(O)c1C=O [voxelotor]
DLS oligomer size and FLT-FRET with purified deoxy-HbS [3]: voxelotor (a compound that increases hemoglobin oxygen binding affinity), which dramatically reduced the mean oligomer size (Figure 1A)
